Experimental data: ChEMBL document CHEMBL5137098, “Discovery of Substituted Di(pyridin-2-yl)-1,2,4-thiadiazol-5-amines as Novel Macrofilaricidal Compounds for the Treatment of Human Filarial Infections” (J Med Chem, 2022)
Values after ≈ are worked out from the molar mass of the structure shown.

How the values were obtained:
[1] = Metabolic stability in rat liver S9 fraction assessed as compound remaining at 3 uM measured at 60 mins by LC-MS/MS analysis; format: ADME, subcellular; conditions: read-out: Stability
[2] = Metabolic stability in human liver S9 fraction assessed as compound remaining at 3 uM measured at 60 mins by LC-MS/MS analysis; format: ADME, subcellular; conditions: read-out: Stability
[3] = Metabolic stability in rat liver microsome assessed as compound remaining at 3 uM measured at 30 mins in presence of NADPH by LC-MS/MS analysis; format: ADME; conditions: liver microsomes, read-out: Stability
In short: (§1)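 Liver microsomes at 0.3 mg/mL with 1 mM NADPH in 200 mM phosphate buffer plus 2 mM MgCl2, pH 7.4, at 37 °C. Substrate 3 µM, incubated 30 min, triplicate. Percent remaining measured by LC-MS/MS.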

[4] = Metabolic stability in human liver microsome assessed as compound remaining at 3 uM measured at 30 mins in presence of NADPH by LC-MS/MS analysis; format: ADME; conditions: liver microsomes, read-out: Stability; in short: as §1
[5] = system: Onchocerca gutturosa; test: Anti-filarial activity against Onchocerca gutturosa adult worms assessed as reduction in worm motility measured every 24 hrs for 5 days by olympus inverted microscopic analysis; format: functional, organism-based
In short: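 Adult worm motility read every 24 h, ending at 120 h. Serial 1-in-4 drug dilutions run to the activity endpoint. EC50 for motility reduction given as geomean, n=2.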

[6] = Kinetic solubility of compound incubated for 24 hrs; format: physicochemical; conditions: for Kinetic_solubility: 24 h
In short: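 10 mM DMSO stock diluted into buffer to 200 µM final, 2% DMSO, run in duplicate. Buffers were pH 7.4 0.1 M potassium phosphate, pH 2.2, 6.8 and 5. Shaken 24 h at room temperature in a filter plate, then filtered by positive pressure. Single-point calibration against DMSO standards.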

[7] = Octanol/water distribution coefficient, logD of the compound at pH 7.4 sonicated for 30 mins followed by 24 hrs shaking; format: physicochemical
In short: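 Octanol/pH 7.4 0.1 M potassium phosphate partition. Sample at 1000 uM from 10 mM DMSO stock, 10% DMSO final. Sonicated 30 min, then shaken 24 h at 750 rpm at room temperature. Plate centrifuged 3600 rpm for 30 min.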

[8] = system: Onchocerca volvulus; test: Antiparasitic activity against Onchocerca volvulus L5 assessed as reduction in motility at 1 uM; set-up: scale not given: the % may be the effect or the level left
[9] = Mutagenicity in Salmonella typhimurium TA98 in presence of liver S9 fraction by AMES test; format: toxicity, subcellular; conditions: salmonella enterica subsp. enterica serovar typhimurium
[10] = Mutagenicity in Salmonella typhimurium TA100 in presence of liver S9 fraction by AMES test; format: toxicity, subcellular; conditions: salmonella enterica subsp. enterica serovar typhimurium
[11] = Mutagenicity in Salmonella typhimurium TA1535 in presence of liver S9 fraction by AMES test; format: toxicity, subcellular; conditions: salmonella enterica subsp. enterica serovar typhimurium
[12] = Mutagenicity in Salmonella typhimurium TA97 in presence of liver S9 fraction by AMES test; format: toxicity, subcellular; conditions: salmonella enterica subsp. enterica serovar typhimurium
[13] = Mutagenicity in Escherichia coli WP2 uvrA in presence of liver S9 fraction by AMES test; format: toxicity, subcellular
[14] = Mutagenicity in Salmonella typhimurium TA98 in absence of liver S9 fraction by AMES test; format: toxicity; conditions: salmonella enterica subsp. enterica serovar typhimurium
[15] = Mutagenicity in Salmonella typhimurium TA100 in absence of liver S9 fraction by AMES test; format: toxicity; conditions: salmonella enterica subsp. enterica serovar typhimurium
[16] = Mutagenicity in Salmonella typhimurium TA1535 in absence of liver S9 fraction by AMES test; format: toxicity; conditions: salmonella enterica subsp. enterica serovar typhimurium
[17] = Mutagenicity in Salmonella typhimurium TA97 in absence of liver S9 fraction by AMES test; format: toxicity; conditions: salmonella enterica subsp. enterica serovar typhimurium
[18] = Mutagenicity in Escherichia coli WP2 uvrA in absence of liver S9 fraction by AMES test; format: toxicity
[19] = system: P-glycoprotein (human); test: Efflux ratio of apparent permeability in MDCK-II cells expressing human P-glycoprotein gene at 10 uM measured at 2 hrs by LC-MS/MS analysis; format: ADME, cell-based, Canis lupus familiaris; conditions: dog, MDCK-MDR1
[20] = Metabolic stability in mouse liver microsome assessed as compound remaining at 3 uM measured at 30 mins in presence of NADPH by LC-MS/MS analysis; format: ADME; conditions: liver microsomes, read-out: Stability; in short: as §1
[21] = system: Litomosoides sigmodontis; test: Antiparasitic activity against Litomosoides sigmodontis infected in BALB/c mouse assessed as reduction in worm burden at 30 mg/kg, po TID administered for 5 days; format: functional; set-up: scale not given: the % may be the effect or the level left; conditions: time 5 day

Compound | remaining at 1 h, 3 µM [1] [%] | remaining at 1 h, 3 µM [2] [%] | other results
CC(C)Oc1cnc(-c2nsc(Nc3ncccc3C(C)C)n2)cc1C(F)(F)F | – | – | remaining at 0.5 h, 3 µM [3]: 96%; remaining at 0.5 h, 3 µM [4]: 97%
Cc1cccnc1Nc1nc(-c2cc(C(=O)N(C)C)c(OC(C)C)cn2)ns1 | – | – | remaining at 0.5 h, 3 µM [3]: 90%; remaining at 0.5 h, 3 µM [4]: 91%
CC(=O)N(C)c1cc(C(F)(F)F)cnc1Nc1nc(-c2ccc(OC(C)C)cn2)ns1 | – | – | efflux ratio at 2 h, 10 µM [19]: 4.1
Cc1cccnc1Nc1nnc(-c2ccc(OC3CCOCC3)cn2)o1 | – | – | remaining at 0.5 h, 3 µM [3]: 39%; remaining at 0.5 h, 3 µM [4]: 83%
Cc1cccnc1N(c1nc(-c2ccc(OC(C)C)cn2)ns1)C(C)C | 60 | 79 | –
Cc1cccnc1Nc1nsc(-c2ccc(OC3CCOCC3)cn2)n1 | – | – | remaining at 0.5 h, 3 µM [3]: 89%; remaining at 0.5 h, 3 µM [4]: 77%
Cc1cccnc1Nc1nnc(-c2ccc(OC3CCOCC3)cn2)s1 | – | – | remaining at 0.5 h, 3 µM [3]: 89%; remaining at 0.5 h, 3 µM [4]: 100%
Cc1cccnc1Nc1nc(-c2cc(C3CCN(C)CC3)ccn2)ns1 | 81 | 78 | –
Cc1cccnc1Nc1nc(-c2ncc(OC(C)C)cn2)ns1 | – | – | remaining at 0.5 h, 3 µM [3]: 90%; remaining at 0.5 h, 3 µM [4]: 96%
CC(C)Oc1ccc(-c2nsc(N(C)c3ncccc3C(C)C)n2)nc1 | 4 | 32 | –
CC(C)Oc1cnc(-c2nsc(Nc3ncccc3N3CCCC3=O)n2)cc1C(F)(F)F | – | – | efflux ratio at 2 h, 10 µM [19]: 3.9
CC(C)Oc1cc(-c2nsc(Nc3ncccc3N(C)C)n2)ncc1C(F)(F)F | 8 | 100 | –
CC(C)c1cnc(Nc2nc(-c3ncccc3OC3CC3)ns2)cc1C(F)(F)F | 93 | 100 | –
Cc1cccnc1Nc1n[nH]c(-c2ccc(OC3CCOCC3)cn2)n1 | – | – | remaining at 0.5 h, 3 µM [4]: 92%; remaining at 0.5 h, 3 µM [20]: 70%
CC(=O)N(C)c1cccnc1Nc1nc(-c2cc(C(F)(F)F)c(OC(C)C)cn2)ns1 | – | – | efflux ratio at 2 h, 10 µM [19]: 4.5
CC(C)Oc1cnc(-c2nsc(Nc3ncccc3N(C)C(=O)C3CC3)n2)cc1C(F)(F)F | – | – | efflux ratio at 2 h, 10 µM [19]: 2.2
CC(C)Oc1ccc(-c2nsc(Nc3ncccc3C(N)=O)n2)nc1 | – | – | efflux ratio at 2 h, 10 µM [19]: 4.6
CC(C)Oc1cnc(-c2nsc(Nc3ncccc3N(C)C)n2)cc1C(F)(F)F | – | – | remaining at 0.5 h, 3 µM [3]: 93%; remaining at 0.5 h, 3 µM [4]: 98%
CC(=O)N(C)c1cc(C(F)(F)F)cnc1Nc1nc(-c2cc(C(C)C)ccn2)ns1 | – | – | efflux ratio at 2 h, 10 µM [19]: 8.4
CC(=O)N(C)c1cc(C(F)(F)F)cnc1Nc1nc(-c2cc(OC(C)C)ccn2)ns1 | – | – | Kinetic_solubility [6]: 0.4 µM; efflux ratio at 2 h, 10 µM [19]: 15.2
CC(C)Oc1ccc(-c2nsc(Nc3ncccc3C(=O)N(C)C)n2)nc1 | – | – | efflux ratio at 2 h, 10 µM [19]: 11
COc1ccc(Nc2nc(-c3ccccn3)ns2)nc1 | – | – | remaining at 0.5 h, 3 µM [3]: 78%; remaining at 0.5 h, 3 µM [4]: 90%; Activity [21]: 50.1%
Cc1cccnc1Nc1nc(-c2ccc(OC3CCOCC3)cn2)no1 | 85 | 98 | –
Cc1cccnc1Nc1nc(-c2cc(C#N)c(OC(C)C)cn2)ns1 | 84 | 100 | –

More lines, main results first:

remaining at 1 h, 3 µM [1] [%] | remaining at 1 h, 3 µM [2] [%] | Compound | other results
51 | 59 | COc1ccc(Nc2nc(-c3ccccn3)cs2)nc1 | –
73 | 86 | CNc1cccnc1Nc1nc(-c2ccc(OC(C)C)cn2)ns1 | –
61 | 86 | Cc1cccnc1-c1nsc(Nc2ccc(N3CCCC3)cn2)n1 | EC50 [5]: 40 nM; solubility kinetic at 24 h ([6]; read-out: Kinetic_solubility): 2.17 µM (≈ 0.734 µg/mL); logD at 24.5 h [7]: 2.65
78 | 65 | Cc1cccnc1Nc1nc(-c2cc(C#N)ccn2)ns1 | –
61 | 56 | Cc1ccnc(-c2nsc(Nc3ncccc3C(F)(F)F)n2)c1 | –
32 | 52 | Cc1cccnc1Nc1nc(-c2ccc(OC3CCN(C4CC4)CC3(F)F)cn2)ns1 (stereo unspecified) | –
78 | 39 | CC(C)c1cccnc1Nc1nc(-c2ccc(OC3CC3)cn2)ns1 | Kinetic_solubility [6]: 0.2 µM; Activity [8]: 100%
79 | 86 | CC(C)Oc1ccc(-c2nsc(Nc3ncccc3N(C)C)n2)nc1 | Activity [9]: Non-Toxic; Activity [10]: Non-Toxic; Activity [11]: Non-Toxic; Activity [12]: Non-Toxic; Activity [13]: Non-Toxic; Activity [14]: Non-Toxic; Activity [15]: Non-Toxic; Activity [16]: Non-Toxic; Activity [17]: Non-Toxic; Activity [18]: Non-Toxic; Activity [8]: 100%
83 | 83 | c1ccc(Nc2nc(-c3ccccn3)ns2)nc1 | –
61 | 76 | Cc1cccnc1Nc1nc(-c2ccc(OC3CC3)cn2)ns1 | Activity [8]: 100%
73 | 66 | Cc1cccnc1Nc1nc(-c2ccc(C#N)cn2)ns1 | –
94 | 97 | Cc1cccnc1Nc1nc(-c2ccc(C(=O)N(C)C)cn2)ns1 | –
100 | 100 | COc1cccnc1Nc1nc(-c2ccc(OC(C)C)cn2)ns1 | –
100 | 100 | CC(C)Oc1ccc(-c2nsc(Nc3cc(C(F)(F)F)c(C(C)C)cn3)n2)nc1 | –
82 | 84 | Cc1cccnc1Nc1nc(-c2ccc(OC3CCOCC3)cn2)ns1 | –
53 | 58 | Cc1cccnc1Nc1nc(-c2ccc(OC3CC4(C3)CN(C3CC3)C4)cn2)ns1 | –
99 | 88 | CN1CCC(Oc2ccc(Nc3nc(-c4ccccn4)ns3)nc2)CC1 | –
27 | 45 | CC(C)c1ccnc(-c2nsc(Nc3ncccc3C(F)(F)F)n2)c1 | –
91 | 100 | CN(C)c1cccnc1Nc1nc(-c2ccc(OC3CC3)cn2)ns1 | Activity [8]: 100%
78 | 89 | Cc1cccnc1Nc1nc(-c2cc(C(=O)N(C)C)ccn2)ns1 | –
70 | 72 | COc1cccnc1Nc1nc(-c2cc(C)ccn2)ns1 | –
74 | 81 | Cc1cccnc1Nc1nc(-c2cnc(OC(C)C)cn2)ns1 | –
81 | 96 | Cc1cccnc1N(C)c1nc(-c2ccc(OC(C)C)cn2)ns1 | –
